In brackets after ≈: the same amount, converted by molar mass.
Experiments:
[1] = species on record: Mus musculus; assay: Toxicity in mouse assessed as irritant dose causing ear redness after 24 hours by inflammation assay; type: organism-based; conditions: in vivo
Summary of the method: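 Compound applied to the mouse ear as an acetone (Me2CO) solution. Ear redness was scored 4 and 24 h after application. […] TPA served as the reference irritant.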

[2] = system: B16; assay: Cytotoxicity against mouse B16 cells by MTT assay; type: functional, cell-based
[3] = species on record: Mus musculus; assay: Toxicity in mouse assessed as irritant dose causing ear redness after 4 hours by inflammation assay; type: organism-based; conditions: in vivo
Summary of the method: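 Test solution in Me2CO applied to the mouse ear; ear redness scored 4 and 24 h after application. […] TPA (12-O-tetradecanoylphorbol 13-acetate) run as reference irritant.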

Row | SMILES | ID50 [1] | IC50 [2] | ID50 [3]
1 | C=C1[C@H](OC(C)=O)[C@@H](OC(C)=O)[C@@H](OC(C)=O)C(C)(C)/C=C/[C@H](C)C(=O)[C@@]2(OC(C)=O)C[C@@](C)(OC(=O)c3ccccc3)[C@H](OC(C)=O)[C@@H]2[C@H]1OC(C)=O | > 100 µg | > 5 µg/mL | –
2 | CC[C@]1(O)C[C@@H]2CN(CCc3c([nH]c4ccccc34)[C@@](C(=O)OC)(c3cc4c(cc3OC)N(C)[C@H]3[C@@](O)(C(=O)OC)[C@H](OC(C)=O)[C@]5(CC)C=CCN6CC[C@]43[C@@H]65)C2)C1 [VINBLASTINE] | – | 3.6 µg/mL (≈ 4.44 µM) | –
3 | C=C1[C@H](OC(C)=O)[C@H]2[C@@H](OC(C)=O)[C@](C)(OC(=O)c3ccccc3)C[C@]2(OC(C)=O)C(=O)[C@@H](C)/C=C/C(C)(C)C(=O)[C@H](OC(C)=O)[C@H]1OC(C)=O | > 100 µg | – | –
4 | C=C1[C@H](OC(=O)c2ccccc2)[C@@H](OC(C)=O)[C@@H](OC(C)=O)C(C)(C)/C=C/[C@H](C)C(=O)[C@@]2(OC(C)=O)C[C@H](C)[C@H](OC(C)=O)[C@@H]2[C@H]1OC(C)=O | > 100 µg | – | –
5 | CCCCCCCCCCCCCC(=O)O[C@@H]1[C@@H](C)[C@@]2(O)[C@@H](C=C(CO)C[C@]3(O)C(=O)C(C)=C[C@@H]23)[C@@H]2C(C)(C)[C@]12OC(C)=O [PHORBOL MYRISTATE ACETATE] | 0.0085 µg | – | 0.012 µg
6 | C=C1[C@H](OC(C)=O)[C@H]2[C@@H](OC(C)=O)[C@@H](C)C[C@]2(OC(C)=O)C(=O)[C@@H](C)/C=C/C(C)(C)C(=O)[C@H](OC(C)=O)[C@H]1OC(C)=O | > 100 µg | – | –
7 | C=C1[C@H](OC(C)=O)[C@H]2[C@@H](OC(C)=O)[C@@H](C)C[C@]2(OC(C)=O)C(=O)[C@@H](C)/C=C/C(C)(C)C(=O)[C@H](OC(C)=O)[C@H]1OC(=O)c1ccccc1 | > 100 µg | – | –
8 | C=C1[C@H](OC(=O)c2ccccc2)[C@@H](OC(C)=O)[C@@H](OC(C)=O)C(C)(C)/C=C/[C@H](C)C(=O)[C@@]2(OC(C)=O)C[C@@](C)(OC(C)=O)[C@H](OC(C)=O)[C@@H]2[C@H]1OC(C)=O | > 100 µg | > 5 µg/mL | –

— ChEMBL document CHEMBL1155748, “New jatrophane diterpenoid esters from Euphorbia turczaninowii” (J Nat Prod, 2001)
